# According to paper PMC8945107 (ACS Omega, 2022):
# Legend:
# NCI-H460 = assay: MTT antiproliferative assay, NCI-H460; assay type: cell-based; settings: Homo sapiens, NCI-H460, 48 h, read-out: IC50 NCI-H460
# How it was run: (§1)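 Cells in 96-well plates were preincubated 24 h, then exposed to test compound 48 h. MTT solution (5 mg/mL stock) was added for 4 h, medium removed, formazan dissolved in DMSO, plate shaken 1 min and absorbance read at 570 nm. Three independent experiments.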
# [1] = tested on: human bronchial epithelioid cells (HBE); assay: MTT antiproliferative / cell viability assay, HBE; assay type: cell-based; settings: 48 h, read-out: IC50 HBE
# How it was run: as §1
# PC-3 = assay: MTT antiproliferative assay, PC-3; assay type: cell-based; settings: Homo sapiens, PC-3, 48 h, read-out: IC50 PC-3
# How it was run: as §1
# A549 cells [2] = assay: Detection of intracellular ROS; assay type: cell-based, human; settings: 10 mM NAC with 2 μM 5e, 12 h
# How it was run: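 A549 cells in 6-well plates were pretreated with NAC for 2 h, then treated with test compound. Afterward they were stained with 10 μM DCFH-DA in FBS-free medium for 0.5 h in the incubator and washed twice with PBS. Cells were collected, resuspended in PBS and analysed by flow cytometry.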
# A549 cells [3] = assay: Vacuolization, fluorescence inverted microscope; assay type: cell-based, human; settings: 10 mM NAC with 2 μM 5e; vacuolization 12 h, MTT 24 h
# How it was run: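 A549 cells were given 2 μM test compound for 12, 24 or 36 h, or 1–4 μM for 24 h, and photographed on an inverted fluorescence microscope. For antioxidant co-treatment, 10 mM NAC was combined with 2 μM compound. Vacuolization was imaged at 12 h, and viability was measured by MTT at 24 h (absorbance 570 nm after DMSO solubilisation).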
SMILES,IC50 (NCI-H460) [nM],IC50 [1] [nM],IC50 (PC-3) [nM],effect of NAC on ROS level induced by 5e (A549 cells [2]),effect of NAC on vacuolization and cell death induced by 5e (A549 cells [3])
"COc1cccc2c1C(=O)c1c(O)c3c(c(O)c1C2=O)C[C@@](O)(C(=O)CO)C[C@@H]3O[C@H]1C[C@H](N)[C@H](O)[C@H](C)O1 [DOX, Doxorubicin]",3140 ± 570,2540 ± 160,1130 ± 200,–,–
"CC(=O)N[C@@H](CS)C(=O)O [NAC, N-acetylcysteine]",–,–,–,could inhibit the level of ROS,could not remarkably suppress vacuolization and cell death
